{"source": "ChEMBL document CHEMBL1122650", "about": "“Synthesis and central nervous system properties of 2-[(alkoxycarbonyl)amino]-4(5)-phenyl-2-imidazolines” (J Med Chem, 1984)", "note": "The source made the active and inactive calls. No cut-off for these calls is given here."}
{"organism": "Mus musculus", "assay": "Mouse behavior activity was determined;D= Depressant", "format": "functional, organism-based", "conditions": "not given", "in_short": "(§1)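 Male Simonsen (ICR) fBR mice, 18-24 g, groups of three, given 3, 10, 30, 100, 300 or 1000 mg/kg ip as aqueous solution and observed for behavioral profile; deaths followed up to 7 days.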"}
{"molecule": "CCOC(=O)NC1=NC(c2cccc(C)c2C)CN1C", "note": "(stereo unspecified)", "Mouse behavior activity": "Depressant"}
{"molecule": "CCN1CC(c2ccccc2)N=C1NC(=O)OC", "note": "(stereo unspecified)", "Mouse behavior activity": "Depressant"}
{"molecule": "COC(=O)NC1=NC(c2ccccc2C)CN1C", "note": "(stereo unspecified)", "Mouse behavior activity": "Depressant"}
{"organism": "Rattus norvegicus", "assay": "Inhibition of the NE [3H]Norepinephrine uptake by rat brain slices In vitro", "format": "functional", "conditions": "not given", "units": {"IC50": "µM"}}
{"molecule": "COC(=O)NC1=NC(c2c(Cl)cccc2Cl)CN1", "note": "(stereo unspecified)", "IC50": "> 100"}
{"molecule": "CN(C)CCCN1c2ccccc2CCc2ccccc21", "note": "[IMIPRAMINE]", "IC50": 3.8}
{"molecule": "NC1=NC(c2ccccc2)CN1", "note": "(stereo unspecified)", "IC50": 0.1}
{"system": "Mus musculus", "assay": "Evaluated in vivo for reserpine hypothermia after oral administration in mouse. Minimum active dose was reported; Inactive", "format": "functional, organism-based", "conditions": "not given", "in_short": "(§2)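 Male HLa (ICR) BR mice, 18-24 g, in groups of eight; reserpine 5 mg/kg ip given 2 h before oral test compound as aqueous solution. Rectal temperature taken hourly; 1-4-h hypothermia assessed by analysis of variance.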"}
{"molecule": "COC(=O)NC1=NC(c2ccccc2F)CN1C", "note": "(stereo unspecified)", "ED50": "inactive"}
{"molecule": "COC(=O)NC1=NCC2(CCc3ccccc32)N1C", "note": "(stereo unspecified)", "ED50": "inactive"}
{"molecule": "COC(=O)NC1=NC(c2ccc(C(F)(F)F)cc2)CN1", "note": "(stereo unspecified)", "ED50": "inactive"}
{"organism": "Mus musculus", "assay": "Inhibition of radioactive NE [3H]norepinephrine uptake into mouse heart", "format": "functional", "conditions": "not given", "in_short": "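Mice dosed ip (aqueous solution) before iv [3H]NE; hearts removed 3 h after label, washed, weighed, dissolved in Protosol and counted as dpm per mg tissue. Dose-response from linear regression.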", "units": {"ED50": "mg/kg"}}
{"molecule": "COC(=O)NC1=NC(c2c(Cl)cccc2Cl)CN1", "note": "(stereo unspecified)", "ED50": 14.2}
{"molecule": "CN(C)CCCN1c2ccccc2CCc2ccccc21", "note": "[IMIPRAMINE]", "ED50": 6.7}
{"molecule": "NC1=NC(c2ccccc2)CN1", "note": "(stereo unspecified)", "ED50": 0.3}
{"organism": "Mus musculus", "assay": "Mouse behavior activity was determined; Dwk=Depressant Weak", "format": "functional, organism-based", "conditions": "not given", "in_short": "as §1"}
{"molecule": "COC(=O)NC1=NC(c2c(Cl)cccc2Cl)CN1", "note": "(stereo unspecified)", "Mouse behavior activity": "Depressant"}
{"molecule": "COC(=O)NC1=NC(c2ccccc2F)CN1C", "note": "(stereo unspecified)", "Mouse behavior activity": "Depressant Weak"}
{"molecule": "COC(=O)NC1=NC(c2ccc(C(C)C)cc2)CN1", "note": "(stereo unspecified)", "Mouse behavior activity": "Depressant - weak"}
{"molecule": "COC(=O)NC1=NC(c2ccccc2)CN1Cc1ccccc1", "note": "(stereo unspecified)", "Mouse behavior activity": "Depressant Weak"}
{"molecule": "COC(=O)NC1=NCC2(CCc3ccccc32)N1C", "note": "(stereo unspecified)", "Mouse behavior activity": "Depressant Weak"}
{"molecule": "COC(=O)NC1=NC(c2cc(OC)cc(OC)c2)CN1", "note": "(stereo unspecified)", "Mouse behavior activity": "Depressant - weak"}
{"molecule": "COC(=O)NC1=NC(c2ccc(C(F)(F)F)cc2)CN1", "note": "(stereo unspecified)", "Mouse behavior activity": "Depressant - weak"}
{"system": "Mus musculus", "assay": "Reserpine hypothermia antagonism in mouse administered perorally with 5 mg/kg of reserpine 2 hour prior to test compound administration", "format": "functional", "conditions": "route oral", "units": {"Reserpine hypothermia": "mg/kg"}}
{"molecule": "COC(=O)NC1=NC(c2c(Cl)cccc2Cl)CN1", "note": "(stereo unspecified)", "Reserpine hypothermia": 0.15}
{"molecule": "CN(C)CCCN1c2ccccc2CCc2ccccc21", "note": "[IMIPRAMINE]", "Reserpine hypothermia": 0.63}
{"molecule": "NC1=NC(c2ccccc2)CN1", "note": "(stereo unspecified)", "Reserpine hypothermia": "< 10"}
{"organism": "Mus musculus", "assay": "Evaluated for antagonism of reserpine induced hypothermia;I= Inactive", "format": "functional, organism-based", "conditions": "not given", "in_short": "as §2"}
{"molecule": "COC(=O)NC1=NC(c2ccc(C(C)C)cc2)CN1", "note": "(stereo unspecified)", "HYPO": "inactive"}
{"molecule": "COC(=O)NC1=NC(c2ccccc2)CN1Cc1ccccc1", "note": "(stereo unspecified)", "HYPO": "inactive"}
{"molecule": "COC(=O)NC1=NC(c2cc(OC)cc(OC)c2)CN1", "note": "(stereo unspecified)", "HYPO": "inactive"}
{"molecule": "CCOC(=O)NC1=NC(c2cccc(C)c2C)CN1C", "note": "(stereo unspecified)", "HYPO": "inactive"}
{"organism": "Mus musculus", "assay": "Righting ability was determined in mice before rapid rolling (unaroused)", "format": "functional", "conditions": "not given", "in_short": "(§3)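 Male Simonsen (ICR) fBR mice, 18-24 g, groups of ten, dosed with aqueous compound. Righting ability checked before (unaroused) and after (aroused) rapid rolling in the hand; ED50 by Litchfield-Wilcoxon method.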", "units": {"Loss of righting reflex": "mg/kg"}}
{"molecule": "CCOC(=O)NC1=NC(c2cccc(C)c2C)CN1C", "note": "(stereo unspecified)", "Loss of righting reflex": 41}
{"molecule": "CCN1CC(c2ccccc2)N=C1NC(=O)OC", "note": "(stereo unspecified)", "Loss of righting reflex": 84}
{"organism": "Mus musculus", "assay": "Righting ability was determined in mice […] rapid rolling (aroused)", "format": "functional", "conditions": "not given", "in_short": "as §3", "units": {"Loss of righting reflex": "mg/kg"}}
{"molecule": "CCOC(=O)NC1=NC(c2cccc(C)c2C)CN1C", "note": "(stereo unspecified)", "Loss of righting reflex": 66}
{"system": "not listed separately", "assay": "Lethal dose in mouse, in groups of ten", "format": "toxicity, organism-based", "conditions": "in vivo", "units": {"LD50": "mg/kg"}}
{"molecule": "COC(=O)NC1=NC(c2c(Cl)cccc2Cl)CN1", "note": "(stereo unspecified)", "LD50": 300}
{"molecule": "COC(=O)NC1=NC(c2ccccc2F)CN1C", "note": "(stereo unspecified)", "LD50": 254}
{"molecule": "COC(=O)NC1=NC(c2ccc(C(C)C)cc2)CN1", "note": "(stereo unspecified)", "LD50": 500}
{"molecule": "COC(=O)NC1=NC(c2ccccc2)CN1Cc1ccccc1", "note": "(stereo unspecified)", "LD50": 200}
{"molecule": "COC(=O)NC1=NCC2(CCc3ccccc32)N1C", "note": "(stereo unspecified)", "LD50": 300}
{"molecule": "COC(=O)NC1=NC(c2cc(OC)cc(OC)c2)CN1", "note": "(stereo unspecified)", "LD50": 300}
{"molecule": "COC(=O)NC1=NC(c2ccc(C(F)(F)F)cc2)CN1", "note": "(stereo unspecified)", "LD50": 700}
{"molecule": "NC1=NC(c2ccccc2)CN1", "note": "(stereo unspecified)", "LD50": 300}
{"molecule": "CCOC(=O)NC1=NC(c2cccc(C)c2C)CN1C", "note": "(stereo unspecified)", "LD50": 300}
{"molecule": "CCN1CC(c2ccccc2)N=C1NC(=O)OC", "note": "(stereo unspecified)", "LD50": 117}
{"molecule": "COC(=O)NC1=NC(c2ccccc2C)CN1C", "note": "(stereo unspecified)", "LD50": 200}
{"organism": "Mus musculus", "assay": "Mouse behavior activity was determined; S-D=Stimulant-Depressant", "format": "functional, organism-based", "conditions": "not given", "in_short": "as §1"}
{"molecule": "CN(C)CCCN1c2ccccc2CCc2ccccc21", "note": "[IMIPRAMINE]", "Mouse behavior activity": "Stimulant"}
{"molecule": "NC1=NC(c2ccccc2)CN1", "note": "(stereo unspecified)", "Mouse behavior activity": "Stimulant-Depressant"}
{"organism": "Rattus norvegicus", "assay": "Inhibition of the 5-HT [14C]5-HT uptake by rat brain slices In vitro", "format": "functional", "conditions": "not given", "in_short": "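Rat cerebral cortex slices, 5 mg tissue per mL Krebs-Henseleit buffer, incubated at 37 °C with [3H]NE or [14C]5-HT; blanks at 4 °C, undosed controls. Stopped after 20 min by filtration; slice radioactivity counted; IC50 from linear regression of uptake inhibition.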", "units": {"IC50": "µM"}}
{"molecule": "COC(=O)NC1=NC(c2c(Cl)cccc2Cl)CN1", "note": "(stereo unspecified)", "IC50": "> 100"}
{"molecule": "CN(C)CCCN1c2ccccc2CCc2ccccc21", "note": "[IMIPRAMINE]", "IC50": 5.3}
{"molecule": "NC1=NC(c2ccccc2)CN1", "note": "(stereo unspecified)", "IC50": 31}
{"organism": "Mus musculus", "assay": "Compound was evaluated for maximal electroshock antagonism (MES) against mice", "format": "functional", "conditions": "not given", "in_short": "(§4)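 Male HLa (ICR) BR mice, groups of eight to ten, dosed ip (aqueous solution) 15 min before transcorneal electroshock (50 mA, 0.2 s). End point: abolition of tonic hind-limb extension; quantal ED50 by Litchfield-Wilcoxon.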", "units": {"ED50": "mg/kg"}}
{"molecule": "COC(=O)NC1=NC(c2ccccc2F)CN1C", "note": "(stereo unspecified)", "ED50": 74}
{"molecule": "COC(=O)NC1=NC(c2ccccc2)CN1Cc1ccccc1", "note": "(stereo unspecified)", "ED50": 100}
{"molecule": "CN(C)CCCN1c2ccccc2CCc2ccccc21", "note": "[IMIPRAMINE]", "ED50": 15}
{"molecule": "CCOC(=O)NC1=NC(c2cccc(C)c2C)CN1C", "note": "(stereo unspecified)", "ED50": 70}
{"molecule": "CCN1CC(c2ccccc2)N=C1NC(=O)OC", "note": "(stereo unspecified)", "ED50": 66}
{"molecule": "COC(=O)NC1=NC(c2ccccc2C)CN1C", "note": "(stereo unspecified)", "ED50": 68}
{"organism": "Mus musculus", "assay": "Evaluated for antagonism of reserpine induced hypothermia", "format": "functional", "conditions": "not given", "in_short": "as §2", "units": {"HYPO": "mg/kg"}}
{"molecule": "COC(=O)NC1=NC(c2c(Cl)cccc2Cl)CN1", "note": "(stereo unspecified)", "HYPO": "<0.5"}
{"molecule": "CN(C)CCCN1c2ccccc2CCc2ccccc21", "note": "[IMIPRAMINE]", "HYPO": "<0.5"}
{"molecule": "COC(=O)NC1=NC(c2ccc(C(F)(F)F)cc2)CN1", "note": "(stereo unspecified)", "HYPO": ">20"}
{"system": "not listed separately", "assay": "HPLC capacity factor (k')", "format": "ADME", "conditions": "not given"}
{"molecule": "COC(=O)NC1=NC(c2c(Cl)cccc2Cl)CN1", "note": "(stereo unspecified)", "Log k'": 0.3}
{"molecule": "COC(=O)NC1=NC(c2ccccc2F)CN1C", "note": "(stereo unspecified)", "Log k'": 0.14}
{"molecule": "COC(=O)NC1=NC(c2ccc(C(C)C)cc2)CN1", "note": "(stereo unspecified)", "Log k'": 0.99}
{"molecule": "COC(=O)NC1=NC(c2ccccc2)CN1Cc1ccccc1", "note": "(stereo unspecified)", "Log k'": 1.25}
{"molecule": "COC(=O)NC1=NCC2(CCc3ccccc32)N1C", "note": "(stereo unspecified)", "Log k'": 0.48}
{"molecule": "COC(=O)NC1=NC(c2cc(OC)cc(OC)c2)CN1", "note": "(stereo unspecified)", "Log k'": 0.1}
{"molecule": "COC(=O)NC1=NC(c2ccc(C(F)(F)F)cc2)CN1", "note": "(stereo unspecified)", "Log k'": 0.56}
{"molecule": "NC1=NC(c2ccccc2)CN1", "note": "(stereo unspecified)", "Log k'": -3.74}
{"molecule": "CCOC(=O)NC1=NC(c2cccc(C)c2C)CN1C", "note": "(stereo unspecified)", "Log k'": 1.02}
{"molecule": "CCN1CC(c2ccccc2)N=C1NC(=O)OC", "note": "(stereo unspecified)", "Log k'": 0.39}
{"molecule": "COC(=O)NC1=NC(c2ccccc2C)CN1C", "note": "(stereo unspecified)", "Log k'": 0.37}
{"organism": "Mus musculus", "assay": "Compound was evaluated for maximal electroshock antagonism (MES) against mice; Inactive", "format": "functional, organism-based", "conditions": "not given", "in_short": "as §4"}
{"molecule": "COC(=O)NC1=NC(c2c(Cl)cccc2Cl)CN1", "note": "(stereo unspecified)", "ED50": "inactive"}
{"molecule": "COC(=O)NC1=NC(c2ccc(C(C)C)cc2)CN1", "note": "(stereo unspecified)", "ED50": "inactive"}
{"molecule": "COC(=O)NC1=NCC2(CCc3ccccc32)N1C", "note": "(stereo unspecified)", "ED50": "inactive"}
{"molecule": "COC(=O)NC1=NC(c2cc(OC)cc(OC)c2)CN1", "note": "(stereo unspecified)", "ED50": "inactive"}
{"molecule": "COC(=O)NC1=NC(c2ccc(C(F)(F)F)cc2)CN1", "note": "(stereo unspecified)", "ED50": "inactive"}
{"molecule": "NC1=NC(c2ccccc2)CN1", "note": "(stereo unspecified)", "ED50": "inactive"}
